Measurements taken from publication PMC5164959 (Biochemical pharmacology, 2016).

What was measured:
PKC [1] = assay: PKC activation: phosphorylation of PKC substrates by western blot in HeLa cells; assay type: cell-based, human; settings: 40 μM, 30 min
Method in brief: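 HeLa cells were grown in DMEM with 5% FBS and treated 30 min with 4 or 40 μM test compound or 100 nM PMA, with or without 1 h pretreatment with 500 nM bisindolylmaleimide II. In separate runs, a 5-HT2AR agonist (10 μM, 6 h) was given with or without 40 μM antagonist. Lysates (50 μg) were immunoblotted for phospho-(Ser) PKC substrates; four independent experiments were quantified.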

PKC [2] = assay: PKC activation: phosphorylation of PKC substrates by western blot in U87 cells; assay type: cell-based, human; settings: treatment for 30 min
Method in brief: (§1)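 Glioblastoma cells were treated 30 min with 4 or 40 μM test compound or 100 nM PMA, with or without 1 h pretreatment with 500 nM bisindolylmaleimide II. Cleared Triton lysates (50 μg) were run on 8.75% SDS-PAGE and probed with phospho-(Ser) PKC substrate antibody, detected by alkaline phosphatase chemiluminescence. Three independent experiments were quantified.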

5-HT6 = 5-HT6 (Homo sapiens, UniProt P50406); assay: Radioligand competition binding assay
Method in brief: (§2)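 Run by the NIMH PDSP as radioligand competition binding assays. The primary screen used 10 μM test compound and reported mean percent inhibition of radioligand binding (n=4); above 50% counted as significant. At those receptors, IC50 values came from non-linear regression of competition binding isotherms and were converted to Ki with the Cheng-Prusoff equation.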

DGKγ = settings: 30 μM R59022; cited from earlier work
5-HT2B = 5-HT2B (Homo sapiens, UniProt P41595); assay: Radioligand competition binding assay
PKC [3] = assay: PKC activation: phosphorylation of PKC substrates by western blot in U251 cells; assay type: cell-based, human; settings: treatment for 30 min
Method in brief: as §1

5-HT2A = 5-HT2A (Homo sapiens, UniProt P28223); assay: Radioligand competition binding assay
5-HT1B = 5-HT1B (Homo sapiens, UniProt P28222); assay: Radioligand competition binding assay
Method in brief: as §2

5-HTRs = assay: Agonist functional assays at 5 serotonin receptors; assay type: cell-based; settings: 5 receptors where low Ki values were observed; data not shown

Sequence of 5-HT2B (P41595 whole entry, species assumed): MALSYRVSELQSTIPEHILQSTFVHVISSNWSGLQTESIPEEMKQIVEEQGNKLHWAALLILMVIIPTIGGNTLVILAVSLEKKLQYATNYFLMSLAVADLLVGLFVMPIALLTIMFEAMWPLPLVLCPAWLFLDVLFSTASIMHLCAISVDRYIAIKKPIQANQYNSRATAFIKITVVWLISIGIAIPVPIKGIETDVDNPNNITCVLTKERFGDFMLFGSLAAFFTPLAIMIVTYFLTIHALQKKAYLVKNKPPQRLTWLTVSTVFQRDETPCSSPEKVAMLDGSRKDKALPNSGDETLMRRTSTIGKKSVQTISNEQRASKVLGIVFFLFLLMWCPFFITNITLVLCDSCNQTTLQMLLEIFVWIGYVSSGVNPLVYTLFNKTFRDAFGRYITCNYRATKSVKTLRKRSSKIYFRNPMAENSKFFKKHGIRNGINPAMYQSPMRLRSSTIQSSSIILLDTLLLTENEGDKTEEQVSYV
Sequence of 5-HT2A (P28223 whole entry, species assumed): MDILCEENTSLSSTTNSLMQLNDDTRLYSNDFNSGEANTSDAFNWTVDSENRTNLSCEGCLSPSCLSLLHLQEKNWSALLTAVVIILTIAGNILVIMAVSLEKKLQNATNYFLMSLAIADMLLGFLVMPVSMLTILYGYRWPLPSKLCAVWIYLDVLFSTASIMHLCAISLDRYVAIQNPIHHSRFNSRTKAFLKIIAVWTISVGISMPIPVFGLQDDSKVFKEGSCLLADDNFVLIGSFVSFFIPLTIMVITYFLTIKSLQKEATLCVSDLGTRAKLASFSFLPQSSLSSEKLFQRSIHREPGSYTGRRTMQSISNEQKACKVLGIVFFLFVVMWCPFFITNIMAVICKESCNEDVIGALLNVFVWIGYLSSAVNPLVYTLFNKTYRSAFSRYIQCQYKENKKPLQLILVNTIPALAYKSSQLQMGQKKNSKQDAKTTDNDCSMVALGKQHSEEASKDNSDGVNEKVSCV
Sequence of 5-HT6 (P50406 whole entry, species assumed): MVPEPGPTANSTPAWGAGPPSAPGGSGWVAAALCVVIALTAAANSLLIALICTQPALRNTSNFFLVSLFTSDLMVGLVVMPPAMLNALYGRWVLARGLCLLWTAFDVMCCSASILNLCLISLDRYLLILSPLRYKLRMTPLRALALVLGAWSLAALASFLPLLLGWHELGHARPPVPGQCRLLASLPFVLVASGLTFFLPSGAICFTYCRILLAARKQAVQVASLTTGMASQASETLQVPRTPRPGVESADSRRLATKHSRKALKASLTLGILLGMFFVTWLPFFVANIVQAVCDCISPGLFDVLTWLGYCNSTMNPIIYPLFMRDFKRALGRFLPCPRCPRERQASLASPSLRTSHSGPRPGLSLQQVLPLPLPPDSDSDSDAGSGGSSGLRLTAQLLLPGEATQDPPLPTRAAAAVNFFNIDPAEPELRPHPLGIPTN
Sequence of 5-HT1B (P28222 whole entry, species assumed): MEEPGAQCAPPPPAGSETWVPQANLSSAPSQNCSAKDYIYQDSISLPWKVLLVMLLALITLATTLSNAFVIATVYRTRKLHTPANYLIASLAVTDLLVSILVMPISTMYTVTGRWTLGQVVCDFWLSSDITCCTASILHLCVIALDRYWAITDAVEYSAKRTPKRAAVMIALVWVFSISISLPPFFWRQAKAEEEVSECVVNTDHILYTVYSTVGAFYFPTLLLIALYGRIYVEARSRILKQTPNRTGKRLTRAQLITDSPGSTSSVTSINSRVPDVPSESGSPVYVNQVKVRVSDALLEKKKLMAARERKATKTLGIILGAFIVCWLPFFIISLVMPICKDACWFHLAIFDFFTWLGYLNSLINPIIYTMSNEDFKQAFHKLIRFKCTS

With Cc1nc2sccn2c(=O)c1CCN1CCC(=C(c2ccccc2)c2ccc(F)cc2)CC1 [R59022] the “Increase in phosphorylation of PKC downstream targets” value (PKC [1]) was “about 2.5 fold”, the “Activation of PKC” value (PKC [2]) was “activate PKC” and the “Percent Inhibition of Binding 5-HT6” value (5-HT6; 10 μM test compound, n=4) was 96.9%. For the same compound, the Ki (5-HT6; read-out: Ki 5-HT6, Cheng-Prusoff from best-fit IC50) was 55.3 nM, the “Inhibition of DGKγ” value (DGKγ) was “did not inhibit” and the “Percent Inhibition of Binding 5-HT2B” value (5-HT2B; 10 μM test compound, n=4) was 100.5%. For the same compound, the Ki (5-HT2B; read-out: Ki 5-HT2B, Cheng-Prusoff from best-fit IC50) was 2.7 nM, the “Activation of PKC” value (PKC [3]) was “not in U251 cells” and the “Percent Inhibition of Binding 5-HT2A” value (5-HT2A; 10 μM test compound, n=4) was 98.2%. For the same compound, the Ki (5-HT2A; read-out: Ki 5-HT2A, Cheng-Prusoff from best-fit IC50) was 2.2 nM, the “Percent Inhibition of Binding 5-HT1B” value (5-HT1B; 10 μM test compound, n=4) was 83.5% and the Ki (5-HT1B; read-out: Ki 5-HT1B, Cheng-Prusoff from best-fit IC50) was 656 nM. For the same compound, the “Agonist activity at 5-HTRs” value (5-HTRs) was “very low to no activity”.
